From PMC4183664 (Journal of the American Chemical Society, 2014)

Columns and labels:
[1] = test system: supercoiled pSP64 plasmid DNA; test: Relaxation of supercoiled pSP64 plasmid DNA by Fe; assay type: biochemical; conditions: Fe(II) chelate; pSP64, 50 mM Tris-HCl pH 8.0, 25 °C, 30 min; agarose gel
In short: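 200 ng supercoiled pSP64 treated with freshly prepared Fe2+ (from ferrous ammonium sulfate) plus compound at 2 or 4 μM, in 50 mM Tris-HCl pH 8.0, 25 °C for 30 min. Quenched with glycerol/bromophenol blue loading buffer. Run on 1% agarose gel in 9 mM Tris-borate pH 8.3 with 320 μM Na2EDTA, 96 V for 2 h. Stained 1 h with 0.5 μg/mL ethidium bromide, destained in water, viewed under UV. Cleaved DNA given as percent of total per lane.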

[2] = test system: DU145 human prostate cancer cells; test: MTT cytotoxicity assay; assay type: cell-based; conditions: 24 h incubation, four concentrations, 5% DMSO, MTT read at 560 nm
In short: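 DU145 cells grown in log phase in MEM with 10% FBS and 1% pen-strep. Trypsinized, seeded at 5000 cells/well and incubated 24 h. Medium replaced with compound-containing medium (5% DMSO final) for 24 h. MTT solution (5 mg/mL in PBS, pH 7.4) added for 3 h at 37 °C. Crystals dissolved in DMSO; absorbance read at 560 nm, reference 670 nm. Viability = OD560/[OD560(positive control) − OD560(negative control)], with linear fit.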

supercoiled DNA = conditions: relative to BLM; cited from earlier work
[3] = test system: SW-480 colon cancer cells; test: Effect of GLUT1 inhibitors on internalization of BLM-Cy5**; assay type: cell-based; conditions: pretreatment with different concentrations of inhibitor, 37 °C, 2 h, then 25 μM dye-labeled conjugate 44; 2 s exposure
In short: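 SW480 cells kept in RPMI 1640 with 10% FBS and 1% pen-strep at 37 °C, 5% CO2. Seeded on glass chamber slides at 5000 cells/well for 48 h. At 70% confluence, rinsed with PBS and switched to phenol-red-free RPMI. Pretreated 2 h at 37 °C with cytochalasin B or phloretin, then 25 μM Cy5-labeled conjugate for 1 h at 37 °C. PBS-washed, fixed 5 min in 4% paraformaldehyde, DAPI-mounted, imaged through Cy5 filter with 40× oil objective; cells counted.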

Compound	extent of double-strand cleavage of plasmid DNA [1]	cytotoxicity toward cultured DU145 cells (cell viability, MTT) [2]	double-strand DNA cleavage (supercoiled DNA)	potency of supercoiled DNA relaxation, fold less than for BLM (supercoiled DNA)	inhibition of BLM-Cy5** (44) binding/uptake [3]
deglycobleomycin A5 [deglycoBLM A5]	minimal double-strand cleavage of plasmid DNA	cytotoxic to DU145 cells but much less so than BLM A5	much less double-strand cleavage is apparent	2–3 fold	
C=C1[C@@H](C)[C@H]2[C@H](Cc3ccccc3)NC(=O)[C@]23OC(=O)/C=C/[C@H](O)CCC[C@@H](C)C/C=C/[C@H]3[C@@H]1O [cytochalasin B]					substantial and dose-dependent inhibition
O=C(CCc1ccc(O)cc1)c1c(O)cc(O)cc1O [phloretin]					substantial and dose-dependent inhibition
bleomycin A5 [BLM A5]		the most potent of the derivatives tested			
